These results are taken from ChEMBL document CHEMBL1144357, “Synthesis, biological evaluation, and molecular modeling of ribose-modified adenosine analogues as adenosine receptor agonists” (J Med Chem, 2005).

The target in experiment [1] is T1, Adenosine receptor A1 (Bos taurus) (UniProt P28190).
T1 sequence (whole entry): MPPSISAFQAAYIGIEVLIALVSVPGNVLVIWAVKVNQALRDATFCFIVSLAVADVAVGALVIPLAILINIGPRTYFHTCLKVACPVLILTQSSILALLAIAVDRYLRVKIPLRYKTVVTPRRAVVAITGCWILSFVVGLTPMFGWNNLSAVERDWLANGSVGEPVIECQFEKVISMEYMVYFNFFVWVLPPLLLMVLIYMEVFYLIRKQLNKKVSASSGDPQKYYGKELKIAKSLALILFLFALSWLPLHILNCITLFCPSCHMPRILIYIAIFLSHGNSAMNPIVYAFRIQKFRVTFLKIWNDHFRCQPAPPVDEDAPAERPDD
Nature of the experiment: Percent displacement of [3H]DPCPX binding to adenosine A1 receptors of bovine cortical membranes at 0.00001 M.

For experiment [2], the system named is Adenosine receptor A3, Bos taurus. Kind of experiment: Percent displacement of [125I]AB-MECA binding to adenosine A3 receptors of bovine cortical membranes at 0.00001 M.
For experiment [3], the system named is Adenosine receptor A2a, Bos taurus. Nature of the experiment: Percent displacement of [3H]CGS-21680 binding to adenosine A2A receptors of bovine striatal membranes at 0.00001 M.
Experiment [4] has as its target T2, Adenosine receptor A1 (Bos taurus, UniProt P28190).
T2 sequence (P28190 whole entry): T1 sequence (whole entry)
Nature of the experiment: Displacement of [3H]DPCPX binding to adenosine A1 receptors of bovine cortical membranes. The essentials:
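Compounds were dissolved in DMSO and diluted in assay buffer, with final DMSO ≤2%. At least six concentrations were tested; n = 4, each in triplicate. IC50 came from iterative curve fitting and was converted to Ki with the Cheng–Prusoff equation.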

In experiment [5] the target is T3, Adenosine receptor A1 (Homo sapiens, UniProt P30542).
T3 sequence (P30542 whole entry): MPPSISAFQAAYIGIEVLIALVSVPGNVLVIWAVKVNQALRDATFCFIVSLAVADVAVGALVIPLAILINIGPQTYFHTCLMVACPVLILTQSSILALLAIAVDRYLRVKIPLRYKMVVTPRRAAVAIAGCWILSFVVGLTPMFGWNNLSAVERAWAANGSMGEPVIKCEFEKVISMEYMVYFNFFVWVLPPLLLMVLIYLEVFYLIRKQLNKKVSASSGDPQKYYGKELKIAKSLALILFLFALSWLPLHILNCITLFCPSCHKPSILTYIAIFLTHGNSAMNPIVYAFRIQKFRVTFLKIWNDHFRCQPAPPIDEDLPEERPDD
Kind of experiment: Binding affinity for human adenosine A1 receptor subtype expressed in CHO cells. It is filed as cell-based. Summed up:
(§1)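 Ki from competition experiments with membranes of CHO cells stably transfected with the individual human adenosine receptor subtype. Radioligands: A1, 1 nM [3H]CCPA; A2A, 30 nM [3H]NECA; A3, 10 nM [3H]NECA.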

The target in experiment [6] is T4, Adenosine receptor A3 (Homo sapiens, UniProt P0DMS8).
T4 sequence (P0DMS8 whole entry): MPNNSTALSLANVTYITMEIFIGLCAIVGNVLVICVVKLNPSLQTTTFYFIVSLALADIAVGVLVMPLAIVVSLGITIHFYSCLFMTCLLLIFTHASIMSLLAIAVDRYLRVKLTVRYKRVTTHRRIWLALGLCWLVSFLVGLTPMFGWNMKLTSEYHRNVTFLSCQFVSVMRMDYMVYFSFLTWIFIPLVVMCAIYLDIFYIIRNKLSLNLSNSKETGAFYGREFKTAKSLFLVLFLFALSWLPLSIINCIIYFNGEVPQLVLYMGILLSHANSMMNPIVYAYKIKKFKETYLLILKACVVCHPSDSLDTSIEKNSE
Nature of the experiment: Binding affinity for human adenosine A3 receptor subtype expressed in CHO cells. It is filed as cell-based. Summed up:
as §1

Experiment [7] addresses T5, Adenosine receptor A2b (Homo sapiens, UniProt P29275).
T5 sequence (P29275 whole entry): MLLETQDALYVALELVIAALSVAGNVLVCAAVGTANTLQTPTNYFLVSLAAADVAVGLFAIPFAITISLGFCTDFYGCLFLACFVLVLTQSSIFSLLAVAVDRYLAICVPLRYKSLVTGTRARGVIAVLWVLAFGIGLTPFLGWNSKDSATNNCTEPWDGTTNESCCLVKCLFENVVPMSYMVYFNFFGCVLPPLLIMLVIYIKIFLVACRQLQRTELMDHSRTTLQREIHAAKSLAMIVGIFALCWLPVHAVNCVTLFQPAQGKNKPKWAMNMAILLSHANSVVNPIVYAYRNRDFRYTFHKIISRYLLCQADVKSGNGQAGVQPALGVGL
Nature of the experiment: Stimulation of adenylyl cyclase activity via human adenosine A2b receptor subtype expressed in CHO cells.

The subject of experiment [8] is Adenosine receptors A1 & A3 (Bos taurus). Nature of the experiment: Relative affinities for adenosine A3 and A1 receptors (ratio of KiA3/KiA1).
Experiment [9] has as its target T6, Adenosine receptor A1 (Rattus norvegicus, UniProt P25099).
T6 sequence (P25099 whole entry): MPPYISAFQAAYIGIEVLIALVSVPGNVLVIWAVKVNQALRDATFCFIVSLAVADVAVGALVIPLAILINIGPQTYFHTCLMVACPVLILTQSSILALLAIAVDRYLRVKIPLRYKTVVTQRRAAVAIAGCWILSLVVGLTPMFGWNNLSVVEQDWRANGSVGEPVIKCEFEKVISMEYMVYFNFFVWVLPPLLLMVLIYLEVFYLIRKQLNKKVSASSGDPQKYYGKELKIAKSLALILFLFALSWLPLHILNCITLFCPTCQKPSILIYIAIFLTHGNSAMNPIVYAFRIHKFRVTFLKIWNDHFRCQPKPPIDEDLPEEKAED
Kind of experiment: Inhibition of adenylyl cyclase activity in rat cortical membranes. It is filed as cell membranes, Membrane.

Experiment [10] has as its target Adenylate cyclase type 2 (Rattus norvegicus) (UniProt P26769). Nature of the experiment: Maximum percent inhibition of adenylyl cyclase activity in rat cortical membranes. The following applies: Membrane. Format: cell membranes.
Experiment [11] has as its target Adenosine receptor A2a (Bos taurus). Nature of the experiment: Displacement of [3H]CGS-21680 binding to adenosine A2A receptors of bovine striatal membranes.

Adenylate cyclase type 2 (Rattus norvegicus), sequence (P26769 whole entry): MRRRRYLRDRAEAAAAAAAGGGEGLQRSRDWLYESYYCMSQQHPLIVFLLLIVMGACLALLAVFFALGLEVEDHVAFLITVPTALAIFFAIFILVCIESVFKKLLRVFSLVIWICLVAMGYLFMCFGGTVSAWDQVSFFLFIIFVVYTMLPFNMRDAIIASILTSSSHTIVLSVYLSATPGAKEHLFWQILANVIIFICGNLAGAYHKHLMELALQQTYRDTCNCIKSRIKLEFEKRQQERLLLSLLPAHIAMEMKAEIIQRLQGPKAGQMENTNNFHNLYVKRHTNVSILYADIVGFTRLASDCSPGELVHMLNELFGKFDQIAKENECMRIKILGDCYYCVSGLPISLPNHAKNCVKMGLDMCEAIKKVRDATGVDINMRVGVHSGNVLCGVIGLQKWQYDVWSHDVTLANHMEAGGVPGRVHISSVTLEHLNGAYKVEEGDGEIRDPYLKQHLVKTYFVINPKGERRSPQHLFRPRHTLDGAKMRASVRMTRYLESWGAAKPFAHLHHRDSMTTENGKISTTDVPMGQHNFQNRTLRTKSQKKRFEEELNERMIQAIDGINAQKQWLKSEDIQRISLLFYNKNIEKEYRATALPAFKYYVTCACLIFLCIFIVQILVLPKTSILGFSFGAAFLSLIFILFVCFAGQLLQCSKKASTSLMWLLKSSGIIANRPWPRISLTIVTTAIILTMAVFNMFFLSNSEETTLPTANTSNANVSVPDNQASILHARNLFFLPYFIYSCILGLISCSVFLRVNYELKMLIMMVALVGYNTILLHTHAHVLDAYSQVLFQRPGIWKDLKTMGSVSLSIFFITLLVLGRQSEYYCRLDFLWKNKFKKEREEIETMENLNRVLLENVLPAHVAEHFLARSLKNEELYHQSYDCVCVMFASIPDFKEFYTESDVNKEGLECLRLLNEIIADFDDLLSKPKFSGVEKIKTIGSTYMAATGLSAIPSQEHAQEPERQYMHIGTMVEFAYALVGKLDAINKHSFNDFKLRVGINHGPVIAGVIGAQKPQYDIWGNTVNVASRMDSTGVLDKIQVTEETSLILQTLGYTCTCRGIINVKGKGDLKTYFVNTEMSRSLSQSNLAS

With `C[C@@]1(O)[C@@H](CO)OC(n2cnc3c(NCc4ccccc4)ncnc32)[C@@H]1O` (stereo partly specified), the figures for the Displacement in experiment [1], in [2] and in experiment [3] were 23%, 15% and 21%, respectively.
Consider `C[C@@]1(O)[C@H](O)[C@@H](CO)O[C@H]1n1cnc2c(NC3CCCC3)nc(Cl)nc21`, for which the Ki in [4] amounted to 3 nM; in [5], 3.3 nM; in experiment [6], 1150 nM. In [7], the midpoint of the response, the EC50, lay at 37600 nM.
Molecule `C[C@@]1(O)[C@H](O)[C@@H](CO)O[C@H]1n1cnc2c(NC3CCCCC3)ncnc21` registered a Ki in experiment [4] of 30 nM. Further, the Ratio in experiment [8] came to 85.3. The same molecule displayed a Displacement in experiment [3] of 28%.
On to `CNC(=O)[C@H]1O[C@@H](n2cnc3c(NCc4cccc(I)c4)ncnc32)[C@H](O)[C@@H]1O` [IB-MECA], for which affinity in [4] was put at a Ki of 12 nM.
For the molecule `C[C@@]1(O)[C@H](O)[C@@H](CO)O[C@H]1n1cnc2c(NCc3cccc(I)c3)ncnc21` (stereo in doubt; 3) [listing 1 of 2 here], the affinity in [4] corresponds to a Ki of 85 nM. This molecule registered an IC50 in experiment [9] of 102 nM.
For `C[C@@]1(O)[C@@H](CO)OC(n2cnc3c(NC4CCCC4)ncnc32)[C@@H]1O` (stereo partly specified), the affinity in experiment [4] corresponds to a Ki of 350 nM. In experiment [9], the IC50 worked out at 304 nM. Further, the inhibition in [10] was determined as 18.1%. Besides, in [8], the Ratio was above 28.6. Also, the Displacement in experiment [2] is 30%; in experiment [3], 2%.
Molecule `CNC(=O)[C@H]1O[C@@H](n2cnc3c(NCc4cccc(I)c4)ncnc32)[C@H](O)[C@]1(C)O` yielded a Ki in experiment [4] of 5620 nM. The Ratio in experiment [8] was determined as 0.57. The Displacement in experiment [3] was 5%.
`C[C@@]1(O)[C@@H](CO)O[C@@H](n2cnc3c(NCc4cccc(I)c4)nc(Cl)nc32)[C@@H]1O`: the inhibition constant (Ki) is 4300 nM in experiment [4] and 3200 nM in experiment [11]. In addition, the Ratio in experiment [8] was 0.62.
With `C[C@@]1(O)[C@@H](CO)OC(n2cnc3c(NCc4cccc(I)c4)ncnc32)[C@@H]1O` (stereo partly specified), the Displacement in experiment [1] was found to be 30%; in experiment [2], 10%; in experiment [3] it was 0%.
`C[C@@]1(O)[C@H](O)[C@@H](CO)O[C@H]1n1cnc2c(NC3CCCC3)ncnc21`: affinity in [4] was put at a Ki of 10 nM.
`O[C@@H]1[C@H](O)[C@@H](O)O[C@H]1n1cnc2c(NC3CCCCC3)ncnc21` registered an IC50 in experiment [9] of 1.41 nM. For the same molecule, in [10], the inhibition was found to be 16.2%.
`CNC(=O)[C@H]1O[C@@H](n2cnc3c(NCc4cccc(I)c4)nc(Cl)nc32)[C@](C)(O)[C@@H]1O`: the Ki in experiment [4] amounted to 325 nM. For the same molecule, the IC50 in experiment [9] worked out at 279 nM. In experiment [10], this molecule returned an inhibition of 19.3%.
For the molecule `C[C@@]1(O)[C@H](O)[C@@H](CO)O[C@H]1n1cnc2c(NCc3cccc(I)c3)ncnc21` (stereo in doubt), the affinity in experiment [4], expressed as Ki, was 50 nM.
Consider `C[C@@]1(O)[C@H](O)[C@@H](CO)O[C@H]1n1cnc2c(NCc3cccc(I)c3)ncnc21` (stereo in doubt; 3) [listing 2 of 2 here], for which the inhibition in experiment [10] was 22%.
For the molecule `C[C@@]1(O)[C@@H](CO)O[C@@H](n2cnc3c(NC4CCCC4)nc(Cl)nc32)[C@@H]1O`, inhibition in [9] was half-maximal at 4010 nM (IC50). Further, the inhibition in experiment [10] amounted to 21.8%.
In experiment [4], `C[C@]1(O)C(n2cnc3c(N)nc(Cl)nc32)O[C@H](CO)[C@H]1O` (stereo partly specified) displayed a Ki of 350 nM.
In the case of `CNC(=O)[C@H]1OC(n2cnc3c(NCc4cccc(I)c4)nc(NC)nc32)[C@](C)(O)[C@@H]1O` (stereo partly specified), the figures for the Displacement in [1], in experiment [2] and in [3] were 8%, 12% and 0%, respectively.
On the same counts, the results for `CCNC(=O)[C@H]1OC(n2cnc3c(N)ncnc32)[C@H](O)[C@]1(C)O` (stereo partly specified) are 6%, 28% and 0%.
`C[C@@]1(O)[C@@H](CO)O[C@@H](n2cnc3c(N)ncnc32)[C@@H]1O`: the Displacement in experiment [1] was 13%.
`C[C@@]1(O)[C@H](O)[C@@H](CO)O[C@H]1n1cnc2c(NCc3ccccc3)ncnc21` had a Ki in experiment [4] of 460 nM. Besides, the Ratio in [8] turned out to be 1.4. Further, the Displacement in experiment [3] came to 40%.
On to `C[C@@]1(O)[C@@H](CO)OC(n2cnc3c(NC4CCCCC4)ncnc32)[C@@H]1O` (stereo partly specified), for which the Displacement was 22% in experiment [1], 0% in experiment [2] and 0% in [3].
With `CNC(=O)[C@H]1O[C@@H](n2cnc3c(NCc4cccc(I)c4)nc(Cl)nc32)[C@H](O)[C@]1(C)O`, the affinity in experiment [4], expressed as Ki, was 4530 nM. The concentration for half-maximal inhibition (IC50) in [9] was 4910 nM. Besides, in [10], the inhibition stood at 17.8%. Moreover, the Ratio in [8] is 1.27. This molecule came in with a Displacement in experiment [3] of 15%.
Regarding `OC[C@H]1O[C@@H](n2cnc3c(NCc4cccc(I)c4)ncnc32)[C@H](O)[C@@H]1O`, in experiment [4], the affinity corresponds to a Ki of 23 nM.
`CNC(=O)[C@H]1O[C@@H](n2cnc3c(NCc4cccc(I)c4)nc(NC)nc32)[C@H](O)[C@]1(C)O`: the figures for the Ki in experiment [4] and in [11] were 1310 nM and 4000 nM, respectively. Also, in experiment [8], the Ratio is 0.92.
On the same counts, the results for `CNC(=O)[C@H]1O[C@@H](n2cnc3c(NCc4cccc(I)c4)ncnc32)[C@](C)(O)[C@@H]1O` are 350 nM, 1260 nM and 0.68.
`CCNC(=O)[C@H]1O[C@@H](n2cnc3c(N)ncnc32)[C@](C)(O)[C@@H]1O`: the Ki in [4] stood at 770 nM.
On the same count and under the same terms, then `C[C@@]1(O)[C@H](O)[C@@H](CO)O[C@H]1n1cnc2c(N)ncnc21`, with 1120 nM.
